# KDM4C inh – inhibitors of GASC-1 (KDM4C) histone demethylase, primary screen, biochemical, single concentration HTS; hit rate 0.15% among 96,000; GST-KDM4C 2-372, H3K9me3 peptide, LANCE TR-FRET; AID 720574, 2013; inhibition, % at 12.5 µM;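 active = mean replicate inhibition above about 25%, with at least 55% of replicates also reaching it, limit read from the data, passing the limit was not always enough; inconclusive = only one of those two conditions met; inactive = neither condition met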
#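 Test system: N-terminal GST-fused human GASC-1 (KDM4C) fragment, residues 2-372; quantity: GASC-1 enzyme at 10 nM final in reaction; dosing: single dose; schedule: 30 min demethylation and 1 h detection at room temperature; signal: LANCE TR-FRET, excitation 340 nm, emissions 618 and 671 nm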
# T cruzi growth-1 – T. cruzi intracellular proliferation inhibitors, primary screen, cell-based, beta-gal Tulahuen parasites, NIH3T3 host, luminescence; inhibition, % at 8.34 µM; T. cruzi beta-gal in NIH3T3, GalScreen luminescence, 90 h; hit rate 5.9% among 77,000;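 active = mean inhibition above about 93%, with at least 55% of replicates each passing it, limit read from the data, passing the limit was not always enough; inconclusive = only one of those two conditions holds; inactive = neither condition holds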
# IDH1 mut inh – inhibitors of IDH1 R132H reductase, primary screen, biochemical, plate reader, single point. Isocitrate dehydrogenase [NADP] cytoplasmic (Homo sapiens), O75874. diaphorase/resazurin fluorescence, 60 min. inhibition, % at 10 µM. hit rate 0.18% among 70,000; in the data active = inhibition above about 34%; inconclusive = no clear call, values can overlap the other calls; inactive = below about 11%;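 note: 0% = DMSO and 100% = no enzyme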
# Target sequence (O75874 whole entry R132H): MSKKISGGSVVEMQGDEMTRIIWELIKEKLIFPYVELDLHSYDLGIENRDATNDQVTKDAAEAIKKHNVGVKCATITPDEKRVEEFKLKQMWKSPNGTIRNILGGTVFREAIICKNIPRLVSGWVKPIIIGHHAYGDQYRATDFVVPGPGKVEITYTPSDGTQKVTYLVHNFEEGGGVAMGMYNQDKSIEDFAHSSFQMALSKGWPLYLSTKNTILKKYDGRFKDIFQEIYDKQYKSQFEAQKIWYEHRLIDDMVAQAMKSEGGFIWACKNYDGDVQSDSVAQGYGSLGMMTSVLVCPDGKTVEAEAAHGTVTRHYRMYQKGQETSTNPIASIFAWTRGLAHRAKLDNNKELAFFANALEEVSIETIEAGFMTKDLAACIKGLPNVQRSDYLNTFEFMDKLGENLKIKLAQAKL
# Pf Dd2 growth – P. falciparum Dd2 growth inhibitors, primary screen, SYBR Green fluorescence, single dose replicates; activity change, % at 10 µM; hit rate 2.3% among 94,000; 72 h; stronger effect = lower value; AID 1159554, 2015; in the data active = activity change below about -80%; inconclusive = no clear call, values can overlap the other calls
# T cruzi growth-2 – T. cruzi intracellular proliferation inhibitors, confirmation, cell-based, NIH3T3 host, beta-gal parasite, luminescence, cherry-pick | shares compounds with T cruzi growth-1 | T. cruzi beta-gal in NIH3T3, GalScreen luminescence, 90 h | inhibition, % at 8.35 µM | hit rate 72% among 5,600 | AID 651739, 2012;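 active = mean replicate inhibition above about 95% and at least 55% of replicates individually reaching it, limit read from the data; inconclusive = only one of the two criteria is met; inactive = neither criterion is met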
# T cruzi growth-3 – inhibitors of intracellular T. cruzi replication, confirmation, NIH3T3 host cells, beta-gal parasites, cherry-pick, set 2 | T. cruzi beta-gal in NIH3T3, GalScreen luminescence, 90 h | AID 651740, 2012 | shares compounds with T cruzi growth-1 | inhibition, % at 2.09 µM | hit rate 21% among 5,600;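 active = mean inhibition above about 95%, with at least 55% of replicates also reaching it, limit read from the data; inconclusive = meets just one of the two conditions; inactive = meets neither condition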;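 note: plate controls were neutral control median for no effect and positive control median for full effect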
# NIH3T3 tox – cytotoxicity in mouse NIH/3T3 fibroblasts, confirmation, cytotoxicity control for T. cruzi proliferation inhibitor project, cell-based, cherry-pick, single point; hit rate 14% among 5,600; cytotoxicity (signal decrease), % at 8.35 µM; shares compounds with T cruzi growth-1; AID 651742, 2012; NIH/3T3 viability, CellTiter-Glo ATP luminescence, 90 h;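 active = mean signal decrease across replicates above about 35% based on untreated-well scatter, with enough replicates individually passing, limit read from the data; inconclusive = no rule stated though some were filed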;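 note: 0% = median of neutral control wells and 100% = median of positive control wells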
# NIH3T3 tox 2 – NIH/3T3 fibroblast cytotoxicity, confirmation, cytotoxicity control, cell-based, cherry-pick, single point, set 2; inhibition, % at 24.9 µM; hit rate 56% among 5,600; NIH/3T3 viability, CellTiter-Glo ATP luminescence, 90 h; shares compounds with T cruzi growth-1;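 active = mean loss of cell viability signal at or above a set limit, and enough replicates individually reaching it; inconclusive = meets only the mean limit or only the replicate share; inactive = meets neither condition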;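 note: 0% = median of neutral control wells and 100% = median of positive control wells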
# The depositor's hits bear a star; ? = inconclusive; · = not tested or not shown. Shown are actives, neighbours in structure and some others; about 5.8% of the full set was active somewhere.
SMILES,KDM4C inh,T cruzi growth-1,IDH1 mut inh,Pf Dd2 growth,T cruzi growth-2,T cruzi growth-3,NIH3T3 tox,NIH3T3 tox 2
C[C@H]1CCCCO[C@H](CN(C)Cc2ccc3c(c2)OCO3)[C@@H](C)CN([C@@H](C)CO)C(=O)c2cc(NC(=O)NC3CCCCC3)ccc2O1,-1,100*,·,·,108*,51,18,102*
C[C@H](CO)N1C[C@H](C)[C@H](CN(C)Cc2ccncc2)Oc2ccc(NC(=O)Nc3ccc4c(c3)OCO4)cc2CC1=O,0,·,·,-4,·,·,·,·
COc1ccc2c3c([nH]c2c1)[C@@H](CO)N(C(=O)C1CC1)CC31CCN(C(=O)NC(C)C)CC1,1,·,·,-59,·,·,·,·
C[C@@H]1CN([C@H](C)CO)C(=O)c2cc(N(C)C)ccc2O[C@@H](C)CCCCO[C@@H]1CN(C)C(=O)C1CCCCC1,2,70,-3,21,·,·,·,·
C[C@@H]1CN([C@H](C)CO)C(=O)c2cc(-c3ccncc3)cnc2O[C@@H]1CN(C)C(=O)C1CC1,1,19,·,43,·,·,·,·
C[C@H]1CN([C@@H](C)CO)C(=O)c2cccc(NS(=O)(=O)c3ccccc3)c2O[C@@H]1CN(C)C(=O)NC1CCCCC1,3,53,-1,9,·,·,·,·
C[C@@H]1CN([C@H](C)CO)S(=O)(=O)c2ccc(C#CC3CC3)cc2O[C@H]1CN(C)C(=O)Cc1ccncc1,1,79,7,-64,·,·,·,·
CCC(=O)N1C[C@@H]2[C@H](c3ccccc31)[C@@H](CO)N2C(=O)CC,-4,102*,·,-76,7,3,-11,-13
C[C@H](CO)N1C[C@H](C)[C@H](CN(C)C(=O)C2CCC2)Oc2cc(-c3ccncc3)ccc2S1(=O)=O,3,85,·,-30,·,·,·,·
O=C(C1CCCC1)N1CCCCN2[C@H](CO)[C@H](c3ccc(C#CC4CC4)cc3)[C@@H]2C1,·,120*,·,-8,117*,96*,40*,16
COCC(=O)Nc1ccc2c(c1)[C@H]1C[C@@H](CC(=O)NCc3ccc(-c4ccccc4)cc3)O[C@H](CO)[C@H]1O2,-2,102*,0,-42,12,-5,8,17
C[C@@H]1CCCCO[C@H](CN(C)CC2CCCCC2)[C@H](C)CN([C@H](C)CO)C(=O)c2cc(NC(=O)Nc3ccc(C(F)(F)F)cc3)ccc2O1,·,?,-2,-78,2,-1,-4,-2
C[C@@H]1CN([C@@H](C)CO)C(=O)c2ccccc2-c2ccccc2CO[C@H]1CN(C)S(=O)(=O)c1cn(C)cn1,0,7,·,-15,·,·,·,·
C[C@@H]1CCCCO[C@@H](CN(C)C(=O)Cc2ccccc2)[C@H](C)CN([C@@H](C)CO)C(=O)c2cc(NS(=O)(=O)c3ccc(Cl)cc3)ccc2O1,0,100*,·,6,106*,74,3,47
C/C=C/c1ccc([C@H]2[C@H](CO)N(C(=O)CC)[C@H]2CNC(=O)CC)cc1,-4,90,·,-27,·,·,·,·
C[C@H](CO)N1C[C@H](C)[C@H](CN(C)C(=O)c2ccncc2)Oc2cc(C3=CCCC3)ccc2S1(=O)=O,2,?,10,-22,99*,62,9,21
O=C(Nc1cccc(F)c1)N1CCCCN2[C@H](C1)[C@H](c1ccc(C#Cc3ccccc3)cc1)[C@@H]2CO,-2,100*,·,-23,101*,?,15,38*
COc1cccc(S(=O)(=O)N2C[C@H](O)COC[C@H]3O[C@@H](CC(=O)N4CCOCC4)CC[C@@H]32)c1,0,?,·,0,13,14,11,1
COCC(=O)Nc1ccc2c(c1)C(=O)N(C)C[C@@H](OC)[C@@H](C)CN(C(=O)c1ccccn1)[C@H](C)CO2,-1,2,0,58,·,·,·,·
C[C@H]1CN([C@@H](C)CO)C(=O)c2cc(NC(=O)Nc3ccc(C(F)(F)F)cc3)ccc2O[C@H]1CN(C)CC1CCCCC1,·,71,1,-48,·,·,·,·
Cc1ccc(-c2ccc3c(c2)O[C@H](CN(C)C(=O)C2CCCCC2)[C@@H](C)CN([C@@H](C)CO)S3(=O)=O)cc1,-2,123*,·,-41,102*,100*,3,104*
C[C@@H]1CCCCO[C@@H](CN(C)Cc2ccccc2)[C@H](C)CN([C@@H](C)CO)C(=O)c2cc(NC(=O)Nc3ccc(F)cc3)ccc2O1,1,?,-1,?,103*,44,10,105*
O=C(C[C@@H]1CC[C@@H]2[C@H](COC[C@@H](O)CN2C(=O)Nc2ccc(Cl)c(Cl)c2)O1)NCc1ccc(Cl)c(Cl)c1,0,109*,·,-16,91,97*,3,90*
Cc1noc(C)c1NC(=O)N(C)C[C@H]1OCc2ccccc2-c2c(n(C)c3ccccc23)C(=O)N([C@@H](C)CO)C[C@@H]1C,0,-79,·,12,·,·,·,·
COc1cccc(-c2ccc([C@@H]3[C@H](CO)N4CCCCN(C(=O)c5ccc6c(c5)OCO6)C[C@@H]34)cc2)c1,-1,98*,·,-36,107*,44,25,103*
N#C[C@H]1[C@H](c2ccc(C#CC3CCCC3)cc2)[C@H](CO)N1C(=O)Nc1ccc(F)cc1,1,103*,·,-30,106*,76,4,105*
